Reference: ChEMBL document CHEMBL1152128, “Catalytic site-selective synthesis and evaluation of a series of erythromycin analogs” (2008)
≈ marks a conversion by molar mass, not a printed value.

How the values were obtained:
Staphylococcus aureus = assay: Antibacterial activity against Staphylococcus aureus ATCC 29213; format: functional
Procedure, shortened: (§1)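 Broth microdilution MIC in Mueller Hinton II broth, 384-well format, quadruplicate wells. The compound is serially diluted two-fold from DMSO stocks, with final concentrations half of 64 to 0.0625 µg/mL. The inoculum is a 0.5 McFarland culture diluted 100-fold, mixed 1:1 with compound to 20 µL per well. Plates are incubated 24 h at 35 °C. MIC is the lowest concentration with no visible growth; OD620 is also read.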

Enterococcus faecalis = assay: Antibacterial activity against Enterococcus faecalis ATCC 29212; format: functional; procedure, shortened: as §1

Question: What does the source list for `CCCCCCCC(=O)O[C@H]1[C@H](O[C@@H]2[C@@H](C)[C@H](O[C@H]3C[C@@](C)(OC)[C@@H](O)[C@H](C)O3)[C@@H](C)C(=O)O[C@H](CC)[C@](C)(O)[C@H](OC(=O)CCCCCCC)[C@@H](C)C(=O)[C@H](C)C[C@]2(C)O)O[C@H](C)C[C@@H]1N(C)C`?
Answer: MIC (Staphylococcus aureus): > 32 µg/mL; MIC (Enterococcus faecalis): > 32 µg/mL

Question: What does the source list for `CC[C@H]1OC(=O)[C@H](C)[C@@H](O[C@H]2C[C@@](C)(OC)[C@@H](OP(=O)(Oc3ccccc3)Oc3ccccc3)[C@H](C)O2)[C@H](C)[C@@H](O[C@@H]2O[C@H](C)C[C@H](N(C)C)[C@H]2OC(C)=O)[C@@](C)(O)C[C@@H](C)C(=O)[C@H](C)[C@@H](OC(=O)CCNC(=O)OC(C)(C)C)[C@@]1(C)O`?
Answer: MIC (Staphylococcus aureus): > 32 µg/mL; MIC (Enterococcus faecalis): > 32 µg/mL

Question: For `CCCCCCCC(=O)O[C@@H]1[C@@H](C)C(=O)[C@H](C)C[C@](C)(O)[C@H](O[C@@H]2O[C@H](C)C[C@H](N(C)C)[C@H]2O)[C@@H](C)[C@H](O[C@H]2C[C@@](C)(OC)[C@@H](O)[C@H](C)O2)[C@@H](C)C(=O)O[C@H](CC)[C@]1(C)O`, which MIC (Staphylococcus aureus) is on record?
Answer: 32 µg/mL (≈ 37.2 µM)

Question: What about the MIC (Enterococcus faecalis) of the same compound?
Answer: 32 µg/mL (≈ 37.2 µM)

Question: For `CC[C@H]1OC(=O)[C@H](C)[C@@H](O[C@H]2C[C@@](C)(OC)[C@@H](O)[C@H](C)O2)[C@H](C)[C@@H](O[C@@H]2O[C@H](C)C[C@H](N(C)C)[C@H]2OC(C)=O)[C@@](C)(O)C[C@@H](C)C(=O)[C@H](C)[C@@H](OC(=O)CCNC(=O)OC(C)(C)C)[C@@]1(C)O`, which MIC (Staphylococcus aureus) is on record?
Answer: 32 µg/mL (≈ 33.8 µM)

Question: And the MIC (Enterococcus faecalis)?
Answer: > 32 µg/mL

Question: With `CCC(=O)O[C@@H]1[C@@H](C)C(=O)[C@H](C)C[C@](C)(O)[C@H](O[C@@H]2O[C@H](C)C[C@H](N(C)C)[C@H]2O)[C@@H](C)[C@H](O[C@H]2C[C@@](C)(OC)[C@@H](O)[C@H](C)O2)[C@@H](C)C(=O)O[C@H](CC)[C@]1(C)O` as the compound, how does the MIC (Staphylococcus aureus) read?
Answer: 16 µg/mL (≈ 20.3 µM)

Question: What about the MIC (Enterococcus faecalis) of the same compound?
Answer: 32 µg/mL (≈ 40.5 µM)

Question: For `CC[C@H]1OC(=O)[C@H](C)[C@@H](O[C@H]2C[C@@](C)(OC)[C@@H](O)[C@H](C)O2)[C@H](C)[C@@H](O[C@@H]2O[C@H](C)C[C@H](N(C)C)[C@H]2OC(=O)CCNC(=O)OC(C)(C)C)[C@@](C)(O)C[C@@H](C)C(=O)[C@H](C)[C@@H](OC(=O)CCNC(=O)OC(C)(C)C)[C@@]1(C)O`, which MIC (Staphylococcus aureus) is on record?
Answer: > 32 µg/mL

Question: And the MIC (Enterococcus faecalis)?
Answer: > 32 µg/mL

Question: Which MIC (Staphylococcus aureus) does the source give for `CCCCCCCC(=O)O[C@H]1[C@H](O[C@@H]2[C@@H](C)[C@H](O[C@H]3C[C@@](C)(OC)[C@@H](OP(=O)(Oc4ccccc4)Oc4ccccc4)[C@H](C)O3)[C@@H](C)C(=O)O[C@H](CC)[C@](C)(O)[C@H](OC(=O)CCCCCCC)[C@@H](C)C(=O)[C@H](C)C[C@]2(C)O)O[C@H](C)C[C@@H]1N(C)C` here?
Answer: > 32 µg/mL

Question: What about the MIC (Enterococcus faecalis) of the same compound?
Answer: > 32 µg/mL

Question: Which MIC (Staphylococcus aureus) does the source give for `CCC(=O)O[C@H]1[C@H](O[C@@H]2[C@@H](C)[C@H](O[C@H]3C[C@@](C)(OC)[C@@H](OP(=O)(Oc4ccccc4)Oc4ccccc4)[C@H](C)O3)[C@@H](C)C(=O)O[C@H](CC)[C@](C)(O)[C@H](OC(=O)CC)[C@@H](C)C(=O)[C@H](C)C[C@]2(C)O)O[C@H](C)C[C@@H]1N(C)C` here?
Answer: > 32 µg/mL

Question: And the MIC (Enterococcus faecalis)?
Answer: > 32 µg/mL

Question: `CCC(=O)O[C@H]1[C@H](O[C@@H]2[C@@H](C)[C@H](O[C@H]3C[C@@](C)(OC)[C@@H](O)[C@H](C)O3)[C@@H](C)C(=O)O[C@H](CC)[C@](C)(O)[C@H](OC(=O)CC)[C@@H](C)C(=O)[C@H](C)C[C@]2(C)O)O[C@H](C)C[C@@H]1N(C)C` was tested. Which MIC (Staphylococcus aureus) did it give?
Answer: 32 µg/mL (≈ 37.8 µM)

Question: And the MIC (Enterococcus faecalis)?
Answer: 32 µg/mL (≈ 37.8 µM)

Question: How did the MIC (Staphylococcus aureus) turn out when `C=CCCC(=O)O[C@H]1[C@H](O[C@@H]2[C@@H](C)[C@H](O[C@H]3C[C@@](C)(OC)[C@@H](O)[C@H](C)O3)[C@@H](C)C(=O)O[C@H](CC)[C@](C)(O)[C@H](OC(=O)CCC=C)[C@@H](C)C(=O)[C@H](C)C[C@]2(C)O)O[C@H](C)C[C@@H]1N(C)C` was run?
Answer: 32 µg/mL (≈ 35.6 µM)

Question: And the MIC (Enterococcus faecalis)?
Answer: > 32 µg/mL

Question: What does the source list for `CC[C@H]1OC(=O)[C@H](C)[C@@H](O[C@H]2C[C@@](C)(OC)[C@@H](O)[C@H](C)O2)[C@H](C)[C@@H](O[C@@H]2O[C@H](C)C[C@H](N(C)C)[C@H]2O)[C@@](C)(O)C[C@@H](C)C(=O)[C@H](C)[C@@H](OC(=O)CCNC(=O)OC(C)(C)C)[C@@]1(C)O`?
Answer: MIC (Staphylococcus aureus): 32 µg/mL (≈ 35.4 µM); MIC (Enterococcus faecalis): > 32 µg/mL

Question: Which results are given for `CCCCCCCC(=O)O[C@@H]1[C@@H](C)C(=O)[C@H](C)C[C@](C)(O)[C@H](O[C@@H]2O[C@H](C)C[C@H](N(C)C)[C@H]2O)[C@@H](C)[C@H](O[C@H]2C[C@@](C)(OC)[C@@H](OC(=O)CCCCCCC)[C@H](C)O2)[C@@H](C)C(=O)O[C@H](CC)[C@]1(C)O`?
Answer: MIC (Staphylococcus aureus): > 32 µg/mL; MIC (Enterococcus faecalis): > 32 µg/mL

Question: `C=CCCC(=O)O[C@H]1[C@H](O[C@@H]2[C@@H](C)[C@H](O[C@H]3C[C@@](C)(OC)[C@@H](OP(=O)(Oc4ccccc4)Oc4ccccc4)[C@H](C)O3)[C@@H](C)C(=O)O[C@H](CC)[C@](C)(O)[C@H](OC(=O)CCC=C)[C@@H](C)C(=O)[C@H](C)C[C@]2(C)O)O[C@H](C)C[C@@H]1N(C)C` was tested. Which MIC (Staphylococcus aureus) did it give?
Answer: > 32 µg/mL

Question: What about the MIC (Enterococcus faecalis) of the same compound?
Answer: > 32 µg/mL

Question: With `C=CCCC(=O)O[C@@H]1[C@@H](C)C(=O)[C@H](C)C[C@](C)(O)[C@H](O[C@@H]2O[C@H](C)C[C@H](N(C)C)[C@H]2O)[C@@H](C)[C@H](O[C@H]2C[C@@](C)(OC)[C@@H](O)[C@H](C)O2)[C@@H](C)C(=O)O[C@H](CC)[C@]1(C)O` as the compound, how does the MIC (Staphylococcus aureus) read?
Answer: 16 µg/mL (≈ 19.6 µM)

Question: What about the MIC (Enterococcus faecalis) of the same compound?
Answer: 32 µg/mL (≈ 39.2 µM)

Question: What does the source list for `CC[C@H]1OC(=O)[C@H](C)[C@@H](O[C@H]2C[C@@](C)(OC)[C@@H](O)[C@H](C)O2)[C@H](C)[C@@H](O[C@@H]2O[C@H](C)C[C@H](N(C)C)[C@H]2O)[C@](C)(O)C[C@@H](C)C(=O)[C@H](C)[C@@H](O)[C@]1(C)O` [ERYTHROMYCIN]?
Answer: MIC (Staphylococcus aureus): 1 µg/mL (≈ 1.36 µM); MIC (Enterococcus faecalis): 2 µg/mL (≈ 2.73 µM)
